Publication PMC3404614 (Biochimica et Biophysica Acta, 2012)
“And” between values parts separate entries of the source, which are not always exact repeats. Equal values may be shown once. Read-outs that look alike come from different tables or passages of the source.

Legend:
[1] = test system: Akt; assay: pS473 Akt phosphorylation by pancreatic growth factors; type: cell-based; details: rat pancreatic acini; data not shown
[2] = test system: Yes; details: cited from earlier work; for activation of Yes by EGF and PDGF: hepatocytes and fibroblasts
[3] = test system: cSrc; details: murine fibroblasts; cited from earlier work
[4] = test system: Lyn; details: cited from earlier work
[5] = test system: PKC-δ and Src; details: PC-12 cells and parotid cells; cited from earlier work
[6] = test system: Yes kinase; type: cell-based, rat; details: for association of Yes with p125FAK, PYK2, PI3K, PKD, p130Cas, Shc and PKCδ (Co-IP) / association of Yes with Raf, Cbl or ERK1/2 (Co-IP): CCK 100 nM 2.5 min or TPA 1 µM 5 min; for association of Yes with p125FAK, PYK2, PI3K, PKD, p130Cas, Shc and PKCδ (Co-IP): 8 experiments; for association between Yes and PI3K / association of Yes with autophosphorylated forms pY397 p125FAK and pY402 PYK2: CCK or TPA; for direct association of Raf, Cbl or ERK1/2 with Yes, reverse Co-IP: Cbl or ERK1/2 antibodies, detection with Yes antibodies; for association of Yes with Cbl or Erk 1/2 (Co-IP), discussion / association of Yes with focal adhesion kinases, PKCδ, Shc, p130Cas, PI3K, PTEN and PKD (Co-IP): TPA and CCK, physiological and supramaximal concentrations
[7] = test system: Yes kinase; type: cell-based, rat; details: for Yes pY416 phosphorylation, time course, 1 min: 1 min incubation; for tmax (Yes pY416 phosphorylation) / t1/2 (Yes pY416 phosphorylation): CCK (100 nM) or TPA (1 µM)
Outline: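 Collagenase-dispersed rat acini were preincubated 2 h at 37 °C, then incubated with CCK (100 nM) or TPA (1 µM) for times up to 15 min. Yes was immunoprecipitated (4 µg anti-Yes, protein G, overnight 4 °C), then blotted for pY416 and total Yes and read by densitometry. Values are % of zero-time control, mean ± S.E., n=7, with t1/2 from curve fitting.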

[8] = test system: Lyn; details: pancreatic acini; cited from earlier work
[9] = test system: Src; details: cited from earlier work
[10] = test system: adenylate cyclase; details: cited from earlier work; for adenylate cyclase activation: rat pancreatic acini; for activation of PLC cascades or adenylate cyclase: pancreatic acinar cell
[11] = test system: Yes kinase; type: cell-based, rat
Outline: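 Rat pancreatic acini were prepared by collagenase digestion, preincubated 2 h at 37 °C in HEPES buffer (pH 7.45), then exposed to graded concentrations of CCK or CCK-JMV at 37 °C. Yes was immunoprecipitated from lysates and immunoblotted for pY416 Src family, with total Yes as loading control, and quantified by densitometry.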

[12] = test system: Fyn; details: cited from earlier work
[13] = test system: SFK; details: cited from earlier work
[14] = test system: Hck; details: endothelial cells; cited from earlier work
[15] = test system: PKC; assay: Effect of PKC inhibition on CCK- and TPA-stimulated pY416 Yes phosphorylation; type: cell-based, rat
Outline: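 Rat acini were pretreated with the PKC inhibitor GF109203X (5 µM) during preincubation, then incubated with 100 nM CCK (1 min) or 1 µM TPA (2.5 min) at 37 °C. Lysates were immunoprecipitated with anti-Yes and blotted for pY416 Src family and total Yes, quantified by densitometry. Results are expressed as % of control, mean ± S.E., n=4.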

[16] = test system: endoplasmic reticulum Ca^2+-ATPase; assay: Effect of Ca2+ depletion on CCK- and TPA-stimulated pY416 Yes phosphorylation; type: cell-based, rat; details: for inhibition of TPA-/CCK-stimulated Yes activation (thapsigargin, words): TPA and CCK as stimulants
[17] = test system: [Ca^2+i] increase stimulated by CCK; details: thapsigargin, calcium-free medium; cited from earlier work
[18] = test system: CCK2 receptors; assay: CCK2 receptor ligands: pY416 Yes phosphorylation in rat pancreatic acini; type: cell-based; details: gastrin 10 nM, 1 min
[19] = from CCK-JMV partial stimulation

Epidermal growth factor (NSNTGCPPSYDGYCLNGGVCMYVESVDRYVCNCVIGYIGERCQHRDLRWWKLR; UniProt P07522 974-1026, looked up) [EGF]
pS473 Akt phosphorylation [1]: stimulated pS473 Akt phosphorylation
activation of Yes by EGF and PDGF [2]: stimulated activation of Yes
cSrc activation [3]: activate the SFK, cSrc

C[N+](C)(C)CCOC(N)=O [carbachol]
Lyn activation in pancreatic acinar cells [4]: activated
association of PKC-δ and Src [5]: neither TPA nor carbachol stimulated the association of PKC-δ and Src

bombesin
Lyn activation in pancreatic acinar cells [4]: activated

CCCCCCCCCCCCCC(=O)O[C@@H]1[C@@H](C)[C@@]2(O)[C@@H](C=C(CO)C[C@]3(O)C(=O)C(C)=C[C@@H]23)[C@@H]2C(C)(C)[C@]12OC(C)=O [TPA, 12-O-tetradecanoylphorbol-13-acetate]
association of Yes with p125FAK, PYK2, PI3K, PKD, p130Cas, Shc and PKCδ (Co-IP) [6]: produced an increase in the association of Yes
association of Yes with Raf, Cbl or ERK1/2 (Co-IP) ([6]; data not shown): not with Raf, Cbl or ERK1/2
association between Yes and PI3K [6]: stimulated an association between Yes and PI3K
association of Yes with autophosphorylated forms pY397 p125FAK and pY402 PYK2 [6]: stimulates an association of Yes with each of their specific autophosphorylated forms
direct association of Raf, Cbl or ERK1/2 with Yes, reverse Co-IP [6]: did not obtained any stimulated direct association with Yes
association of Yes with Cbl or Erk 1/2 (Co-IP), discussion [6]: not with Cbl or Erk 1/2
association of Yes with focal adhesion kinases, PKCδ, Shc, p130Cas, PI3K, PTEN and PKD (Co-IP) [6]: stimulate the association of Yes
Yes pY416 phosphorylation, time course, 1 min ([7]; means±S.E., 7 experiments): 153±25 % of control
tmax (Yes pY416 phosphorylation) ([7]; 7 experiments): 2.49±0.29 min
t1/2 (Yes pY416 phosphorylation) ([7]; means±S.E., 7 experiments): 1.25±0.24 min
Yes pY416 phosphorylation, time course, 2.5 min ([7]; TPA, 2.5 min, means±S.E., 7 experiments, p<0.05): 266±47 % of control
duration of increased Yes pY416 phosphorylation ([7]; sustained increase): 15 min
association of PKC-δ and Src [5]: neither TPA nor carbachol stimulated the association of PKC-δ and Src
association of Lyn with PKC-δ, Shc, p125FAK and Pyk-2 [8]: stimulated its association with PKC-δ, Shc, p125FAK and Pyk-2

insulin-like growth factor 1 [IGF-1]
pS473 Akt phosphorylation [1]: stimulated pS473 Akt phosphorylation
Src activation by IGF ([9]; differentiating preadipocytes): stimulates Src activation

vasoactive intestinal peptide [VIP]
adenylate cyclase activation [10]: activates adenylate cyclase

COOH-terminal octapeptide of cholecystokinin [CCK]
Lyn activation in pancreatic acinar cells [4]: activated
maximal stimulation of Y416 phosphorylation of Yes ([11]; CCK 100 nM, means±S.E., 5 experiments): 280±16 % of control
lowest concentration with detectable increase in Y416 phosphorylation of Yes ([11]; CCK dose-response): 10 pM
share of CCK stimulation of Yes mediated by high affinity CCK1 receptor state [11, 19]: 64%
share of CCK stimulation of Yes mediated by low affinity CCK1 receptor state [11, 19]: 36%
association of Yes with p125FAK (Co-IP), low CCK ([6]; CCK 100 pM and 0.1 nM, 2.5 min): not with ^p125FAK
association of Yes with Raf, Cbl or ERK1/2 (Co-IP), low CCK ([6]; CCK 100 pM and 0.1 nM, data not shown): with Raf, Cbl or ERK1/2 (data not shown)
association of Yes with p125FAK, PYK2, PI3K, PKD, p130Cas, Shc and PKCδ (Co-IP) [6]: produced an increase in the association of Yes
association of Yes with Raf, Cbl or ERK1/2 (Co-IP) ([6]; data not shown): not with Raf, Cbl or ERK1/2
association between Yes and PI3K [6]: stimulated an association between Yes and PI3K
association of Yes with autophosphorylated forms pY397 p125FAK and pY402 PYK2 [6]: stimulates an association of Yes with each of their specific autophosphorylated forms
direct association of Raf, Cbl or ERK1/2 with Yes, reverse Co-IP [6]: did not obtained any stimulated direct association with Yes
association of Yes with Cbl or Erk 1/2 (Co-IP), discussion [6]: not with Cbl or Erk 1/2
association of Yes with focal adhesion kinases, PKCδ, Shc, p130Cas, PI3K, PTEN and PKD (Co-IP) [6]: stimulate the association of Yes
activation of Yes through CCK2 receptors ([2]; rat pancreatic acinar cell line AR42J): activate Yes through CCK2 receptors
Yes pY416 phosphorylation, time course, 1 min ([7]; means±S.E., 7 experiments): 310±43 % of control
tmax (Yes pY416 phosphorylation) ([7]; 7 experiments): 1 min and 0.98±0.14 min
t1/2 (Yes pY416 phosphorylation) ([7]; means±S.E., 7 experiments): 0.309±0.042 min and 0.31±0.04 min
Yes pY416 phosphorylation, time course, 30 s ([7]; CCK, 30-second incubation, means±S.E., 7 experiments, p<0.05): 278±27 % of control
association of Lyn with PKC-δ, Shc, p125FAK and Pyk-2 [8]: stimulated its association with PKC-δ, Shc, p125FAK and Pyk-2

Endothelin-1: interacts with ET-1 and ET-3 receptors in the pancreatic acinar cell
Lyn activation in pancreatic acinar cells [4]: weakly stimulated
activation of PLC cascades or adenylate cyclase [10]: does not activate PLC cascades nor activate adenylate cyclase
activation of PLC cascades or adenylate cyclase ([10]; listed as endothelin): does not stimulate phospholipase C or adenylate cyclase
Yes activity with endothelin ([2]; endothelial cells): unaltered
Fyn activation by endothelin ([12]; endothelial cells): activated the SFK Fyn
SFK activation by endothelin ([13]; different cells): activates SFKs in different cells
Hck inhibition by endothelin [14]: inhibited
Src inhibition by endothelin ([9]; endothelial cells): inhibited

insulin: pancreatic growth factor
pS473 Akt phosphorylation [1]: stimulated pS473 Akt phosphorylation
Fyn activation by insulin ([12]; ovarian cells): stimulates Fyn activation
SFK activation by insulin ([13]; skeletal muscle cells): stimulates SFK activation

Secretin: activates adenylate cyclase in rat pancreatic acini
Lyn activation in pancreatic acinar cells [4]: weakly stimulated
adenylate cyclase activation [10]: activates adenylate cyclase
SFK activation by secretin ([13]; other studies): activated the SFKs

CN(C)CCCn1cc(C2=C(c3c[nH]c4ccccc34)C(=O)NC2=O)c2ccccc21 [GF109203X]
decrease in CCK-stimulated activation of Yes by PKC inhibitor ([15]; GF109203X + CCK): 80%
inhibition of TPA-/CCK-stimulated Yes activation (PKC inhibitor, words) ([15]; TPA and CCK as stimulants): inhibit TPA−/CCK-stimulated Yes

C/C=C(/C)C(=O)O[C@H]1C(C)=C2[C@H]([C@@H]1OC(=O)CCCCCCC)[C@@](C)(OC(C)=O)C[C@H](OC(=O)CCC)[C@@]1(O)[C@H]2OC(=O)[C@@]1(C)O [Thapsigargin]
inhibition of TPA-/CCK-stimulated Yes activation (thapsigargin, words) [16]: inhibit TPA−/CCK-stimulated Yes
inhibition of TPA-/CCK-stimulated Yes activation (thapsigargin, words) ([16]; listed as thapsigargin): did not completely inhibit CCK-stimulated Yes activation
reduction of CCK-stimulated Yes activation by thapsigargin (Ca2+ depletion) ([16]; thapsigargin, calcium-depleting conditions, + CCK): 71%
inhibition of CCK-stimulated [Ca2+]i increase [17]: completely inhibit

basic fibroblast growth factor [bFGF]
pS473 Akt phosphorylation [1]: stimulated pS473 Akt phosphorylation
cSrc activation [3]: activate the SFK, cSrc
SFK activation in pancreatic acinar cells ([13]; bFGF, pancreatic acinar cells): not activate SFK

platelet-derived growth factor [PDGF]
pS473 Akt phosphorylation [1]: stimulated pS473 Akt phosphorylation
activation of Yes by EGF and PDGF [2]: stimulated activation of Yes
cSrc activation [3]: activate the SFK, cSrc

Gastrin
pY416 Yes phosphorylation by gastrin [18]: did not produce any increase in pY416 Yes phosphorylation
